Laboratory results from ChEMBL document CHEMBL4251750, “Structural Insights of Benzenesulfonamide Analogues as NLRP3 Inflammasome Inhibitors: Design, Synthesis, and Biological Characterization” (J Med Chem, 2018).
The source made the active and inactive calls. The calls are words filed in the database; no cut-off is given here.

What was measured:
[1] = target: T1, NACHT, LRR and PYD domains-containing protein 3 (Mus musculus, UniProt Q8R4B8); test: Inhibition of NLRP3 in mouse J774A.1 cells assessed as reduction in LPS-stimulated IL-1beta levels pre-incubated with LPS for 4.5 hrs followed by incubation for 30 mins in presence of ATP and measured after 30 mins by ELISA; type: cell-based
T1 sequence (Q8R4B8 whole entry, the tested form may be a part): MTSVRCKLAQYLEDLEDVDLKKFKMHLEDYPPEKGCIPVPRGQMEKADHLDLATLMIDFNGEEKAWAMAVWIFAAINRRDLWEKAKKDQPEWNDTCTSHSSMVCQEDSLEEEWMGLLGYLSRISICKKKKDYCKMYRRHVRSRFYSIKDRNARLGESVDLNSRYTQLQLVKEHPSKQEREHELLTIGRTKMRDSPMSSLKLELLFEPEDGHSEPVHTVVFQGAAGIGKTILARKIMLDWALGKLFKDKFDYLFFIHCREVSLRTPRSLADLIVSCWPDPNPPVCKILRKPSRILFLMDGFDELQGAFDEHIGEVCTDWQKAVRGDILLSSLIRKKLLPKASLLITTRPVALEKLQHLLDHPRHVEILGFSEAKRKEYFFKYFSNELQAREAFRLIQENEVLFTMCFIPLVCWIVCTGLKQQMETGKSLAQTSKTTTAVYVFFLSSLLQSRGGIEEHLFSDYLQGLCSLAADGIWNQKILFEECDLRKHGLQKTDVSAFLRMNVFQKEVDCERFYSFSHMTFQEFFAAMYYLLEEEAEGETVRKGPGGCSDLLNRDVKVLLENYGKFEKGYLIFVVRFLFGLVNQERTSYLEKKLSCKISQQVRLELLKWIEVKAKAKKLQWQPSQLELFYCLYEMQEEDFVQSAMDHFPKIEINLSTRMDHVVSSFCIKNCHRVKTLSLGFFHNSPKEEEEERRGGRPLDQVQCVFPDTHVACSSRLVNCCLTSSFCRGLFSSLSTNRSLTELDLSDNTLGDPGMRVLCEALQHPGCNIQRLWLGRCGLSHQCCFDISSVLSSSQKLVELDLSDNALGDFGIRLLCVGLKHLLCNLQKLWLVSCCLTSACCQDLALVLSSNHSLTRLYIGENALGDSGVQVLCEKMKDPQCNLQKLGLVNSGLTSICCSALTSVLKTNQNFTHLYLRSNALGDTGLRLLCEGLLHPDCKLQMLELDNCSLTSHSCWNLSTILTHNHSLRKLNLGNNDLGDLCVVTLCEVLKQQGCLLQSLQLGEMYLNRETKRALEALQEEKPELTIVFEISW

Mus musculus [2] = test: In-vivo inhibition of NLRP3 inflammasome in C57BL/6 mouse assessed as reduction in LPS-induced IL-1beta levels at 0.5 mg/kg, ip pre-treated for 1 hr followed by LPS stimulation for 2.5 hrs by ELISA; type: functional, organism-based
Summary of the method: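 C57BL/6 mice dosed with compound or vehicle, then 1 h later given LPS 20 mg/kg i.p. (PBS control). Serum IL-1β measured by ELISA 2.5 h after LPS.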

[3] = target: NACHT, LRR and PYD domains-containing protein 3 (Mus musculus) (UniProt Q8R4B8); test: Ratio of IC50 for LPS/ATP-induced NLRP3-mediated IL1beta release in mouse J774A.1 cells to IC50 for LPS/ATP-induced NLRP3-mediated IL1beta release in mouse BMDM; type: cell-based
NACHT, LRR and PYD domains-containing protein 3 (Mus musculus), sequence (Q8R4B8 whole entry, the tested form may be a part): as above

[4] = target: T1, NACHT, LRR and PYD domains-containing protein 3; test: Inhibition of NLRP3 in mouse BMDM assessed as reduction in LPS-stimulated IL-1beta levels pre-incubated with LPS for 4.5 hrs followed by incubation for 30 mins in presence of ATP and measured after 30 mins by ELISA; type: cell-based
Summary of the method: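 J774A.1 cells (DMEM, 10% FBS; 1 × 10⁵/well, plated 24 h) or bone marrow derived macrophages primed with E. coli 0111:B4 LPS (final 1 µg/mL) for 4.5 h. Compound and ATP (5 mM) then added together for 30 min. Supernatant IL-1β by mouse ELISA.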

Mus musculus [5] = test: Cardioprotective activity in 30 mins coronary artery ligated I/R AMI ICR mouse model assessed as reduction in troponin-1 levels at 30 mg/kg, po measured at 24 hrs post surgery by ELISA; type: functional, organism-based
Summary of the method: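 ICR mice (8-12 weeks) under pentobarbital anaesthesia, intubated; left thoracotomy, pericardiectomy, proximal left coronary artery ligated 30 min then released. Compound or matched vehicle (0.1mL), n=6 per group.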

Mus musculus [6] = test: Cardioprotective activity in 30 mins coronary artery ligated I/R AMI ICR mouse model assessed as reduction in infract size at 30 mg/kg, po measured at 24 hrs post surgery by TTC-staining based assay; type: functional, organism-based
Summary of the method: (§1)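 ICR mice (8-12 weeks) were anesthetized with pentobarbital (50-70 mg/kg) and intubated, then underwent left thoracotomy and pericardiectomy. The proximal left coronary artery was ligated for 30 min or 75 min and released. Compound or vehicle was given at 0.1 mL, with n=6 per group. At 24 h after ischemia, viable myocardium was stained with TTC to measure infarct size.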

Mus musculus [7] = test: (§2) Cognition enhancement activity in double APP/PS1 transgenic Alzheimer's disease C57BL/6 mouse model assessed as decrease in latency to find goal platform at 100 mg/kg, ip administered as single daily dose at 5 times per week for first 1 week followed by oral administration as single daily dose at 5 times per week for next 7 weeks by Morris water maze test relative to control; type: functional, organism-based
Summary of the method: (§3)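 APP/PS1 female transgenic mice (B6C3-Tg APPswe/PSEN1dE9) and matching WT females, randomized at 7 months (WT vehicle n=4, treated n=6; Tg vehicle n=5, treated n=7). Daily i.p. (10% DMSO with PEG-100) for 5 days, then oral (2% DMSO in corn oil) once daily weekdays for 7 weeks. Afterwards tested by novel object recognition (discrimination index) and Morris water maze (4-day fixed-platform latency trials, then probe trial).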

Mus musculus [8] = test: as §2, with “increase” for “decrease”, “time spent in” for “latency to find”, “quadran” for “platform”; type: functional, organism-based; summary of the method: as §3
Mus musculus [9] = test: Effect on cognition activity in wild type C57BL/6 mouse assessed as decrease in time spent in goal quadran at 100 mg/kg, ip administered as single daily dose at 5 times per week for first 1 week followed by oral administration as single daily dose at 5 times per week for next 7 weeks by Morris water maze test relative to control; type: ADME, organism-based; details: in vivo; summary of the method: as §3
Mus musculus [10] = test: as §2, with “discrimination index” for “decrease in latency to find goal platform”, “novel object recognition” for “Morris water maze”; type: functional; summary of the method: as §3
Mus musculus [11] = test: Cardioprotective activity in 75 mins coronary artery ligated I/R AMI ICR mouse model assessed as reduction in infract size at 30 mg/kg, po measured at 24 hrs post surgery by TTC-staining based assay; type: functional, organism-based; summary of the method: as §1

Compound | IC50 [1] | also measured
CNS(=O)(=O)c1ccc(CCNC(=O)c2c(Cl)cccc2OC)cc1 | 44400 nM | –
CCCCNS(=O)(=O)c1ccc(CCNC(=O)c2cc(Cl)ccc2OC)cc1 | 970 nM | –
COc1ccc(Cl)cc1C(=O)NCCc1ccc(S(=O)(=O)NCc2ccccc2)cc1 | 1310 nM | –
CNS(=O)(=O)c1ccc(CCNC(=O)c2cc(Cl)ccc2O)cc1 | 10500 nM | –
CCCN(CCC)S(=O)(=O)c1ccc(CCNC(=O)c2cc(Cl)ccc2OC)cc1 | 1400 nM | –
CNS(=O)(=O)c1ccc(CCCCNC(=O)c2cc(Cl)ccc2OC)cc1 | 1740 nM | –
COc1ccc(Cl)cc1C(=O)NCCc1ccc(S(=O)(=O)NCCc2ccccc2)cc1 | 810 nM | –
CCCCN(CCCC)S(=O)(=O)c1ccc(CCNC(=O)c2cc(Cl)ccc2OC)cc1 | 550 nM | inhibition (Mus musculus [2]): Active; Ratio IC50 [3]: 4; IC50 [4]: 120 nM
CNS(=O)(=O)c1ccc(CCNC(=O)c2cc(Cl)cc(OC)c2)cc1 | 5830 nM | –
CCCNS(=O)(=O)c1ccc(CCNC(=O)c2cc(Cl)ccc2OC)cc1 | 1640 nM | –
CNS(=O)(=O)c1ccc(CCNC(=O)c2cc(Cl)ccc2OC)cc1 | – | Activity (Mus musculus [5]): Active; Activity (Mus musculus [6]): Active; Activity (Mus musculus [7]): Active; Activity (Mus musculus [8]): Active; Activity (Mus musculus [9]): Non-Toxic; Activity (Mus musculus [10]): <50%; Activity (Mus musculus [11]): Active
COc1ccc(Cl)cc1C(=O)NCCc1ccc(S(=O)(=O)N2CCC2)cc1 | 1660 nM | –
CCN(CC)S(=O)(=O)c1ccc(CCNC(=O)c2cc(Cl)ccc2OC)cc1 | 2010 nM | –
CNS(=O)(=O)c1ccc(CCNC(=O)c2ccccc2OC)cc1 | 17100 nM | –
CNS(=O)(=O)c1ccc(CCCNC(=O)c2cc(Cl)ccc2OC)cc1 | 2030 nM | –
CNS(=O)(=O)c1ccc(CCNC(=O)c2ccc(OC)c(Cl)c2)cc1 | 32800 nM | –
CNS(=O)(=O)c1ccc(CCNC(=O)c2cccc(Cl)c2OC)cc1 | 31800 nM | –
COc1ccc(Cl)cc1C(=O)NCCc1ccc(S(=O)(=O)NCc2ccc(C(F)(F)F)cc2)cc1 | 1900 nM | –
CNS(=O)(=O)c1ccc(CCNC(=O)c2ccc(Cl)cc2OC)cc1 | 18000 nM | –
COc1ccc(CNS(=O)(=O)c2ccc(CCNC(=O)c3cc(Cl)ccc3OC)cc2)cc1 | 420 nM | inhibition (Mus musculus [2]): Active; IC50 [4]: 360 nM
COc1ccc(Cl)cc1C(=O)NCCc1ccc(S(=O)(=O)N2CCOCC2)cc1 | 3440 nM | –
COc1ccc(Cl)cc1C(=O)NCCc1ccc(S(=O)(=O)N2CCCC2)cc1 | 3530 nM | –
COc1ccc(Cl)cc1C(=O)NCCc1ccc(S(=O)(=O)N2CCCCC2)cc1 | 5010 nM | –
COc1ccc(Cl)cc1C(=O)NCCc1ccc(S(=O)(=O)N2CCNCC2)cc1 | 3400 nM | –
COc1ccc(Cl)cc1C(=O)NCCc1ccc(S(=O)(=O)NCc2ccc(Cl)cc2)cc1 | 1500 nM | –
CNS(=O)(=O)c1ccc(CCNC(=O)c2cccc(Cl)c2)cc1 | 13400 nM | –
CNS(=O)(=O)c1ccc(CCNC(=O)c2ccccc2)cc1 | 147000 nM | –
COc1ccc(Cl)cc1C(=O)NCCc1ccc(S(=O)(=O)Nc2ccccc2)cc1 | 2080 nM | –
COc1ccc(Cl)cc1C(=O)NCCc1ccc(S(=O)(=O)NCc2ccc(O)cc2)cc1 | 630 nM | –
